Source: ChEMBL document CHEMBL1137995, “Synthesis of some newer analogues of substituted dibenzoyl phenol as potent anti-inflammatory agents” (Bioorg Med Chem Lett, 2004)
Active and inactive are the calls of the source. The rule behind the calls is not given here.

Assays:
Rattus norvegicus [1] = test: Ulcerogenic activity was measured in fasting rat with hyperaemia on peroral administration of 400 mg/kg; format: functional; conditions: route oral
Outline: (§1)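 Rats (200–230 g), ten per group, fasted 24 h, given a single oral dose of 100, 200 or 400 mg/kg. Animals were killed 5 h after dosing. Stomach and small intestine were examined under a microscope for hyperaemia, epithelial shedding, petechiae, frank haemorrhage, and erosion or ulceration. Values are percent of animals showing hyperaemia or showing ulcer.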

Rattus norvegicus [2] = test: Ulcerogenic activity was measured in fasting rat with ulcer on peroral administration of 100 mg/kg; format: functional; conditions: route oral; outline: as §1
Rattus norvegicus [3] = test: Ulcerogenic activity was measured in fasting rat with ulcer on peroral administration of 400 mg/kg; format: functional; conditions: route oral; outline: as §1
[4] = Acute lethal dose of compound was determined in mice when administered perorally; format: ADME; conditions: mouse, in vivo, po; read-out: ALD50
Outline: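 Albino mice (25–30 g), groups of 10 per dose level, given test compound at several dose levels. Percent mortality in each group was recorded 24 h after dosing. The approximate 50% lethal dose (ALD50) was calculated by the Smith method.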

Rattus norvegicus [5] = test: Ulcerogenic activity was measured in fasting rat with ulcer on peroral administration of 200 mg/kg; format: functional; conditions: route oral; outline: as §1
Rattus norvegicus [6] = test: Ulcerogenic activity was measured in fasting rat with hyperaemia on peroral administration of 100 mg/kg; format: functional; conditions: route oral; outline: as §1
Oryctolagus cuniculus [7] = species: Oryctolagus cuniculus; test: Percent inhibition of cyclooxygenase activity of compound at 10 uM concentration; format: functional
Outline: (§2)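 Microsomes came from rabbit distal colon mucosa, homogenized in Tris pH 8.0, centrifuged, resuspended and recentrifuged, and used immediately. Microsomes were preincubated with test agent 10 min at 37 °C in Tris–HCl pH 8.0 containing 2 mM glutathione, 5 mM L-tryptophan and 1 µM haematin. Then 20 µM arachidonic acid with [1-14C] tracer was added and reacted 5 min at 37 °C. PGE2 was separated by HPLC, radioactivity counted by scintillation, and inhibition taken against paired controls.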

Rattus norvegicus [8] = species: Rattus norvegicus; test: Effective dose of compound for anti-inflammatory activity; format: functional
Rattus norvegicus [9] = test: Ulcerogenic activity was measured in fasting rat with hyperaemia on peroral administration of 200 mg/kg; format: functional; conditions: route oral; outline: as §1
Rattus norvegicus [10] = test: Percent of carageenam induced paw oedema inhibition in rat as a measure of anti-inflammatory activity at 80 mg/kg dose on peroral administration; format: functional; conditions: route oral
Outline: (§3)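 Albino rats (125–160 g), five per group, dosed orally at 20, 40 or 80 mg/kg. After 30 min, 0.2 mL of 1% carrageenan in 0.9% NaCl was injected subcutaneously into the plantar aponeurosis of the hind paw. Paw volume was read by water plethysmometer at injection and at 3 h. Inhibition = (1 − Gt/Gc) × 100 against a carrageenan-only control group of five rats.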

Rattus norvegicus [11] = test: Percent of carageenam induced paw oedema inhibition in rat as a measure of anti-inflammatory activity at 20 mg/kg dose on peroral administration; format: functional; conditions: route oral; outline: as §3
Rattus norvegicus [12] = test: Percent of carageenam induced paw oedema inhibition in rat as a measure of anti-inflammatory activity at 40 mg/kg dose on peroral administration; format: functional; conditions: route oral; outline: as §3
Oryctolagus cuniculus [13] = species: Oryctolagus cuniculus; test: Percent inhibition of cyclooxygenase activity of compound at 10 uM concentration; No inhibition; format: functional; outline: as §2

Compound	Ulcerogenic activity (Rattus norvegicus [1]) [%]	Ulcerogenic activity (Rattus norvegicus [2]) [%]	Ulcerogenic activity (Rattus norvegicus [3]) [%]	LD50 [4] [mg/kg]	Ulcerogenic activity (Rattus norvegicus [5]) [%]	Ulcerogenic activity (Rattus norvegicus [6]) [%]	Inhibition (Oryctolagus cuniculus [7]) [%]	ED50 (Rattus norvegicus [8]) [mg/kg]	Ulcerogenic activity (Rattus norvegicus [9]) [%]	Antiinflammatory Activity (Rattus norvegicus [10]) [%]	Antiinflammatory Activity (Rattus norvegicus [11]) [%]	Antiinflammatory Activity (Rattus norvegicus [12]) [%]	inhibition (Oryctolagus cuniculus [13])
Cc1ccc(C(=O)c2cc(C(=O)c3ccccc3)cc(C)c2O)cc1	100	10	40	> 1000	20	70	40	62.5	90	62.8	20.1	29.1	–
Cc1ccc(C(=O)c2cc(C)cc(C(=O)c3ccc(C)cc3)c2O)cc1	100	20	40	> 1000	30	50	87	60.2	70	77.1	22.2	45.4	–
Cc1ccccc1C(=O)c1cc(C)c(O)c(C(=O)c2ccccc2)c1	100	10	40	> 1000	20	40	20	78.3	60	55.3	14.1	29.5	–
Cc1cc(C(=O)c2cccc(Cl)c2)c(O)c(C(=O)c2cccc(Cl)c2)c1	90	10	12	> 1000	20	30	–	51.2	60	94.1	30.3	48.2	inactive
Cc1cc(C(=O)c2ccccc2)c(O)c(C(=O)c2ccccc2)c1	60	40	80	> 1000	50	20	–	77.5	40	45.5	13.7	22.2	inactive
CCCCC1C(=O)N(c2ccccc2)N(c2ccccc2)C1=O [PHENYLBUTAZONE]	90	30	90	–	60	30	89	–	60	57.2	31.3	35.5	–
Cc1cc(C(=O)c2ccccc2C)c(O)c(C(=O)c2ccccc2C)c1	90	5	15	> 1000	10	50	70	77.2	70	64.1	16.6	33.2	–
CC(=O)Oc1ccccc1C(=O)O [ASPIRIN]	90	80	90	–	90	30	99	98.3	60	59.6	30.4	35.5	–
